According to paper PMC3355950 (The Journal of Neuroscience, 2012):

Tests used:
Format in all cases: cell-based
GluN1/GluN2A V783H = GluN1/GluN2A V783H (Rattus norvegicus, UniProt P35439+Q00959, V783H); assay: Two-electrode voltage-clamp recordings, Xenopus oocytes; conditions: 100 μM glutamate + 3 μM glycine
GluA1 AMPA receptors = GluA1 AMPA receptors (Rattus norvegicus, UniProt P19490); assay: Two-electrode voltage-clamp recordings, Xenopus oocytes; conditions: 10 μM TCN-201
Summary of the method: (§1)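 Xenopus laevis oocytes (female) were injected with in vitro transcribed cRNA and recorded by two-electrode voltage clamp 3–4 d after injection at 23°C, holding at −40 mV. Voltage and current electrodes held 0.3 and 3.0 M KCl.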

GluN1/GluN2B L783F+F784V = GluN1/GluN2B L783F+F784V (Rattus norvegicus, UniProt P35439+Q00960, F784V/L783F); assay: Two-electrode voltage-clamp recordings, Xenopus oocytes
Sequence of GluN1/GluN2B L783F+F784V (Q00960 27-1482 L783F/F784V, other chains not shown): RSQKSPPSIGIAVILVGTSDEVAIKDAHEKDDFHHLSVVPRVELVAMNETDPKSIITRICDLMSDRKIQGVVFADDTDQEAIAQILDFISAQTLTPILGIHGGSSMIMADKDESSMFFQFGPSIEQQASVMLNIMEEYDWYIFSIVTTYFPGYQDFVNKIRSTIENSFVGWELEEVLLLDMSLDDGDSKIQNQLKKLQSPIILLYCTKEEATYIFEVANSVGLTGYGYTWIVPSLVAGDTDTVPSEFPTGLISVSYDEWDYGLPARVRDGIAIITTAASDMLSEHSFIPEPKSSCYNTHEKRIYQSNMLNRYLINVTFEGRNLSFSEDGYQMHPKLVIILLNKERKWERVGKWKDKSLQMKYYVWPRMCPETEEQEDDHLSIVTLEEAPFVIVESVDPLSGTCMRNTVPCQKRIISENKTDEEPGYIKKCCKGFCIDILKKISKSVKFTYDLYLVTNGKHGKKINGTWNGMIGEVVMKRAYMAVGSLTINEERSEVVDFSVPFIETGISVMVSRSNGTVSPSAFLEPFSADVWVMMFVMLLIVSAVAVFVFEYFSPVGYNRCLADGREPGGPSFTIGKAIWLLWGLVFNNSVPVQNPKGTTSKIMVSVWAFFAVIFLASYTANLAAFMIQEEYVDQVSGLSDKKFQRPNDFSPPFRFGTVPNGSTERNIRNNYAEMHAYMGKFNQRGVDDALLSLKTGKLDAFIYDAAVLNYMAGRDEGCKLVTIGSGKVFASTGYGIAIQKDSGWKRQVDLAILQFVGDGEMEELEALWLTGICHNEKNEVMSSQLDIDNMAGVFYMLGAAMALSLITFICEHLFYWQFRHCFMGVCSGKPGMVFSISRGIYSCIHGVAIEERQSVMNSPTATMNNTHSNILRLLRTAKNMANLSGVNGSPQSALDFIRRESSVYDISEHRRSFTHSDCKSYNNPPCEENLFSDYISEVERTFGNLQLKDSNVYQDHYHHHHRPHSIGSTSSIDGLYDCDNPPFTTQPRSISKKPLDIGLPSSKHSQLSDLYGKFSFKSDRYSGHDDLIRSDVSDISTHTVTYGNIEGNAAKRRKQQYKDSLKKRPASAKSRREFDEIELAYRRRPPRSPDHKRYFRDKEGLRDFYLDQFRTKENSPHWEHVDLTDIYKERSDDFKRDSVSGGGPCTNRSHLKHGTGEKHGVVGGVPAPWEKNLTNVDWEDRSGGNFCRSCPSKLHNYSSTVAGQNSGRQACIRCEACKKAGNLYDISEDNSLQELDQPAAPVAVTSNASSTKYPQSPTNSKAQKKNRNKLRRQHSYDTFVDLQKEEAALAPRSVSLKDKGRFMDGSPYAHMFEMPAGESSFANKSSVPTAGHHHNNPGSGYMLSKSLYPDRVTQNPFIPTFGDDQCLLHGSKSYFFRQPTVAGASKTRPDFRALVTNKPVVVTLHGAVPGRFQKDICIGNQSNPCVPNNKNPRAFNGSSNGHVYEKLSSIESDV

GluN1/GluN2A [1] = biological target: T1, GluN1/GluN2A (Rattus norvegicus, UniProt P35439+Q00959); assay: Whole-cell voltage-clamp recordings, HEK293 cells, rapid solution exchange; conditions: for % fast / τfast / τslow: brief application (10 ms) of 1000 μM glycine
Summary of the method: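 HEK293 cells were plated on poly-D-lysine coverslips about 48 h ahead and calcium-phosphate cotransfected with GluN1, GluN2A and GFP (1:1:1). 200 μM D,L-APV and 200 μM 7-chlorokynurenic acid were added after transfection. Whole-cell recording was done about 24 h later at −60 mV and 23°C on lifted cells with piezo-driven theta-glass exchange.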

GluN1/2A-(2D D2) = GluN1/2A-(2D D2) (Rattus norvegicus, UniProt P35439+Q00959, D675E/D715E/F680L/F708Y/G712R/G740R/H674Q/I755V/K668R/K738M/N696S/Q661T/Q703S/R681K/R692K/R711P/R741K/S677Y/S719Q/T663S/T706V/T722A/V718T/Y676Q/Y700D/Y754K); assay: Two-electrode voltage-clamp recordings, Xenopus oocytes; conditions: 100 μM glutamate plus 30 μM glycine
GluN1/GluN2B F784V = GluN1/GluN2B F784V (Rattus norvegicus, UniProt P35439+Q00960, F784V); assay: as above
Sequence of GluN1/GluN2B F784V (Q00960 27-1482 F784V, other chains not shown): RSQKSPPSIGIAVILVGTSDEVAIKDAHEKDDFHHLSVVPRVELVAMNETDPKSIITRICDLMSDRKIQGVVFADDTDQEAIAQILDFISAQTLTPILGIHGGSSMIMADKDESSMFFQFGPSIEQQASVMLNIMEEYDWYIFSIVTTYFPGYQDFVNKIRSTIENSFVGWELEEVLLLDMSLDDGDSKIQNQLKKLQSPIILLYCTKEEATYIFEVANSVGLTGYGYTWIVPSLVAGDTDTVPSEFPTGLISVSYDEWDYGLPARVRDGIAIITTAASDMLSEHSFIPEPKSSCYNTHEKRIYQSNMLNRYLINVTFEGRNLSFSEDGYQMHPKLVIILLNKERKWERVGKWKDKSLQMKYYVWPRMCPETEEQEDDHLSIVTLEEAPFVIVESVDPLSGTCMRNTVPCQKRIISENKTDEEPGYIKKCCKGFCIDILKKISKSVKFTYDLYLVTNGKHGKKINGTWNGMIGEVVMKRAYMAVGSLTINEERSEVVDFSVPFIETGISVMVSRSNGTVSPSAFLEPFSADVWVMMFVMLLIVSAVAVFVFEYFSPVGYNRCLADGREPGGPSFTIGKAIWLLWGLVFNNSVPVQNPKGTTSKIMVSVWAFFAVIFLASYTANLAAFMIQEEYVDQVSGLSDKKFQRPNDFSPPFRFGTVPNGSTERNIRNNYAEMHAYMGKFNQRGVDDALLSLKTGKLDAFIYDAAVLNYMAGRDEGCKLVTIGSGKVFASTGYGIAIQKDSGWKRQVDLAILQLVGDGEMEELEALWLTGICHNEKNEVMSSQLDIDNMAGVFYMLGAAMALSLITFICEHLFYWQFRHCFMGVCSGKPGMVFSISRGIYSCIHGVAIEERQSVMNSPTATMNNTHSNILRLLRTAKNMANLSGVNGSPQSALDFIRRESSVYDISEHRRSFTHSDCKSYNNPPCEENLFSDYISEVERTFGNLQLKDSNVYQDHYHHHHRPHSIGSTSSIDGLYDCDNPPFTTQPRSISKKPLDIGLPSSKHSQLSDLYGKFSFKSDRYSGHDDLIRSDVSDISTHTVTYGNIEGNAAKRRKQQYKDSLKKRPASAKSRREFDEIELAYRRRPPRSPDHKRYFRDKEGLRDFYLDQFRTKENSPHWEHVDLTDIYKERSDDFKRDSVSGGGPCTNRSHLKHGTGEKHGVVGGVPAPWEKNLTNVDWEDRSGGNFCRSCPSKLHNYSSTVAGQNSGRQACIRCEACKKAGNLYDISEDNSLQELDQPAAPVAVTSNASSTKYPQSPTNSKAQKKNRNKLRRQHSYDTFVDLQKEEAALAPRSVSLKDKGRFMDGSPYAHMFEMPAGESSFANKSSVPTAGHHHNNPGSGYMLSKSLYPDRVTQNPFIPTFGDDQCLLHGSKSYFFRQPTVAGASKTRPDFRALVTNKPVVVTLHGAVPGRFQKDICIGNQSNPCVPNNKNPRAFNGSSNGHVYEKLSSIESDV

GluN1/2A-(2D S1+S2) = GluN1/2A-(2D S1+S2) (Rattus norvegicus, UniProt P35439+Q00959, A414R/D421P/D675E/D715E/DELINS438-452SQLNRTHSPPPDAPRPE/E427G/E790M/F680L/F708Y/G712R/G740R/G786D/H674Q/I408V/I422A/I755V/K454R/K466R/K472G/K668R/K738M/L425I/M788I/N404Q/N432D/N490D/N491G/N696S/P770R/Q661T/Q703S/Q766H/Q774P/R469H/R681K/R692K/R711P/R741K/S407T/S468A/S538A/S677Y/S719Q/S758T/T426S/T433S/T474S/T663S/T706V/T722A/T793R/T797S/V409A/V430I/V471I/V489I/V501F/V506D/V509I/V521I/V718T/V783L/Y676Q/Y700D/Y754K); assay: as above; conditions: 100 μM glutamate plus 30 μM glycine
GluN1/GluN2A V783D = GluN1/GluN2A V783D (Rattus norvegicus, UniProt P35439+Q00959, V783D); assay: as above; conditions: 100 μM glutamate + 3 μM glycine
GluN1/2A-(2D ATD) = GluN1/2A-(2D ATD) (Rattus norvegicus, UniProt P35439+Q00959+Q62645, A388P/C399P/D398Q/D403T/E353D/E371T/E400V/G345N/H358N/H387Y/K346R/K368R/K374V/K377S/K394G/L348Y/N367T/N380Q/N404Q/P391S/P401D/Q356L/R360S/R386K/S384R/S395R/S397L/T351N/V365S/V389L/Y355F); assay: as above; conditions: 100 μM glutamate plus 30 μM glycine; vs GluN1/GluN2A
GluN1/GluN2C = GluN1/GluN2C (Rattus norvegicus, UniProt P35439+Q00961); assay: Two-electrode voltage-clamp recordings, Xenopus oocytes; conditions: 100 μM glutamate + 3 μM glycine; N.E. = no effect at 10 μM TCN-201
Sequence of GluN1/GluN2C (Q00961 20-1237, other chains not shown): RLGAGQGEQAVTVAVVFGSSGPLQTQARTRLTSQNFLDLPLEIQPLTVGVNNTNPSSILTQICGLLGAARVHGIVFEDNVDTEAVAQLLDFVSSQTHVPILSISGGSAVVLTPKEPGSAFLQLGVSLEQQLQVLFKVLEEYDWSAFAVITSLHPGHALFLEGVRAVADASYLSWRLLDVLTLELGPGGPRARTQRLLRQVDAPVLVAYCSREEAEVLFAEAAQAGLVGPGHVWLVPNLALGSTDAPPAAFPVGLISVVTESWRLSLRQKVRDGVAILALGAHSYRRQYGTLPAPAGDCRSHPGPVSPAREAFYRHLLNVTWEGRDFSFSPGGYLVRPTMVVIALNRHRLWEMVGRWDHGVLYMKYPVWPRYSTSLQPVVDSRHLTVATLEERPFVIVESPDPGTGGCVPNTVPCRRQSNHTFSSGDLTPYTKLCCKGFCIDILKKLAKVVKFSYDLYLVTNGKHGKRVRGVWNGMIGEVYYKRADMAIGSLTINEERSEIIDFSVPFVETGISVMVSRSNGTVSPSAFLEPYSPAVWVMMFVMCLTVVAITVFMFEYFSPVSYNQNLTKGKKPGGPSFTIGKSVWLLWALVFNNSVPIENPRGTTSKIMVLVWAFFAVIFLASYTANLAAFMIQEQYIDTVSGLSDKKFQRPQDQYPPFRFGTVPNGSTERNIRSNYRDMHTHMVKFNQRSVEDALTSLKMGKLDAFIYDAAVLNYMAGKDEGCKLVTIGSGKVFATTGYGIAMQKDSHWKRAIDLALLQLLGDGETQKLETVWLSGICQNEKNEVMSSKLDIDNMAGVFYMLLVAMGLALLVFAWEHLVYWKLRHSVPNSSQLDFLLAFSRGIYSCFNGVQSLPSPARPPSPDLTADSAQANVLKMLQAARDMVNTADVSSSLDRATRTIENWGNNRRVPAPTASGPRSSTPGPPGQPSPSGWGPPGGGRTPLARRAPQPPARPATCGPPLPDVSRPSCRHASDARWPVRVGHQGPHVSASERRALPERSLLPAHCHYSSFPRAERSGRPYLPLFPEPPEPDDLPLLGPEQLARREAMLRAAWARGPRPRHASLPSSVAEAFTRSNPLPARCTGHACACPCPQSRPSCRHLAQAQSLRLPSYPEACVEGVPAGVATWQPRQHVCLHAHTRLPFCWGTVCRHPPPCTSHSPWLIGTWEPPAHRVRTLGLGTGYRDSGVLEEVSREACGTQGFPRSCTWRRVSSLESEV
Summary of the method: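 cRNA from linearized constructs injected into female Xenopus laevis oocytes. Two-electrode voltage clamp done 3–4 d later at 23°C, holding at −40 mV, in 90 NaCl, 1 KCl, 10 HEPES, 0.5 BaCl₂, 0.01 EDTA (mM), pH 7.4. […] Max inhibition is (control − residual at saturating compound)/control.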

[2] = biological target: GluN1-1b/GluN2A receptors (Rattus norvegicus, UniProt P35439+Q00959); assay: Two-electrode voltage-clamp recordings, Xenopus oocytes; conditions: 3 μM TCN-201, 30 μM glycine; contains exon 5
Summary of the method: as §1

GluN1/GluN2A [3] = biological target: T1, GluN1/GluN2A; assay: Two-electrode voltage-clamp recordings, Xenopus oocytes; conditions: for Schild slope / pA2 (Schild plot): 100 μM glutamate
[4] = 100 μM glutamate + 3 μM glycine
[5] = 50 μM glutamate, antagonist 0.1 μM
[6] = 50 μM glutamate, antagonist 0.3 μM
[7] = 50 μM glutamate, antagonist 1 μM
[8] = 100 μM glutamate + 1 μM glycine
[9] = 100 μM glutamate + 30 μM glycine

Sequence of GluA1 AMPA receptors (P19490 19-907): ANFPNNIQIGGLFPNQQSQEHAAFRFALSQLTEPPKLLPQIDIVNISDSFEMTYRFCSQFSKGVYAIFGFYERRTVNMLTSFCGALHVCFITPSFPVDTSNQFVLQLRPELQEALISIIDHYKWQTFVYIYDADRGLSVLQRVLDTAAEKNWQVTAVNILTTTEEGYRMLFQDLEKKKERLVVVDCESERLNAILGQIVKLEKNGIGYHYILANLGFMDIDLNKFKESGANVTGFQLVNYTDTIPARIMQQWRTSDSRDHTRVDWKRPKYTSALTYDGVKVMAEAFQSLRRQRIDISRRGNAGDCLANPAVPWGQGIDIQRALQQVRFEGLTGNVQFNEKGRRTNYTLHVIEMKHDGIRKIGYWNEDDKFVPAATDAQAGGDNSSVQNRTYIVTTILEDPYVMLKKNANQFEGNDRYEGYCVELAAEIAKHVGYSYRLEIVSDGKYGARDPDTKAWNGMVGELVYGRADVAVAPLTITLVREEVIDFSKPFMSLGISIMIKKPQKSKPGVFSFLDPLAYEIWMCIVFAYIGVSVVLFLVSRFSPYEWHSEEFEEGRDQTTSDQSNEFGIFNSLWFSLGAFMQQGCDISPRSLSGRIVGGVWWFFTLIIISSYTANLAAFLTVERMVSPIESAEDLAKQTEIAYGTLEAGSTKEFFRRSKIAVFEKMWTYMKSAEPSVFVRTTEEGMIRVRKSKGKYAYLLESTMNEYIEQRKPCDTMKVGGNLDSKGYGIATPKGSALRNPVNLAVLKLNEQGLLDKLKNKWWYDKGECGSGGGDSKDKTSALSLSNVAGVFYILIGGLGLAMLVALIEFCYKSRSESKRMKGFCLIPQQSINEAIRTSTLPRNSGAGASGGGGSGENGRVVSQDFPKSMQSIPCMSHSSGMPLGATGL

O=C(NNC(=O)c1ccc(CNS(=O)(=O)c2ccc(F)c(Cl)c2)cc1)c1ccccc1 [TCN-201, 3-chloro-4-fluoro-N-[(4-[(2-(phenylcarbonyl)hydrazino)carbonyl]phenyl)methyl]-benzenesulfonamide]
TCN-201 activity Max. % inhibition (GluN1/GluN2A V783H): 93 ± 4% | TCN-201 activity nH (GluN1/GluN2A V783H): 0.9 | Effect on responses activated by 100 μM glutamate (GluA1 AMPA receptors): did not affect responses | Kb (GluN1/GluN2B L783F+F784V): 437 nM | TCN-201 activity nH (GluN1/GluN2B L783F+F784V; [4]): 1.3 | τinhibition (GluN1/GluN2A [1]; 3 μM TCN-201 in the presence of both glutamate (50 μM) and glycine (10 μM)): 3.4 ± 0.2 s | τinhibition (time constant for TCN-201 binding) (GluN1/GluN2A [1]; 3 μM TCN-201 pre-incubated in the absence of any agonists): 3.5 ± 0.3 s | τinhibition (GluN1/GluN2A [1]; 3 μM TCN-201 pre-incubated with glutamate alone (50 μM)): 1.1 ± 0.1 s | TCN-201 binding / τinhibition (GluN1/GluN2A [1]; 3 μM TCN-201 pre-incubated with glycine alone (10 μM)): Minimal binding | τweighted for glycine deactivation (GluN1/GluN2A [1]; brief (10 ms) 1 mM glycine, 50 μM glutamate, 1 μM TCN-201): 27 ± 2 ms | % fast (GluN1/GluN2A [1]; [5]): 74 ± 2% | τfast (GluN1/GluN2A [1]; [5]): 20 ± 1 ms | τslow (GluN1/GluN2A [1]; [5]): 131 ± 7 ms | % fast (GluN1/GluN2A [1]; [6]): 82 ± 1% | τfast (GluN1/GluN2A [1]; [6]): 18 ± 1 ms | τslow (GluN1/GluN2A [1]; [6]): 123 ± 11 ms | % fast (GluN1/GluN2A [1]; [7]): 89 ± 2% | τfast (GluN1/GluN2A [1]; [7]): 16 ± 2 ms | τslow (GluN1/GluN2A [1]; [7]): 116 ± 19 ms | τweighted for glycine deactivation vs absence of TCN-201 (GluN1/GluN2A [1]; long (5 seconds) 1 mM glycine, 50 μM glutamate): no significant difference | deactivation time constant, mono-exponential fit (τslow) (GluN1/GluN2A [1]; long application (5 seconds) of 1000 μM glycine, 50 μM glutamate, antagonist 0.3 μM): 124 ± 12 ms | Inhibition by 3 μM TCN-201 (GluN1/2A-(2D D2)): some TCN-201 activity was retained | Kb (GluN1/GluN2B F784V): 1380 nM | TCN-201 activity nH (GluN1/GluN2B F784V; [4]): 1.2 | Inhibition by 3 μM TCN-201 (GluN1/2A-(2D S1+S2)): abolished | TCN-201 activity Max. % inhibition (GluN1/GluN2A V783D): 92 ± 2% | TCN-201 activity nH (GluN1/GluN2A V783D): 1.2 | Inhibition by 3 μM TCN-201 (GluN1/2A-(2D ATD)): did not reduce inhibition | TCN-201 activity IC50 (GluN1/GluN2C): did not inhibit and N.E. | Response, % of control [2]: 49 ± 2 % of control | TCN-201 activity Max. % inhibition (GluN1/GluN2A [3]; [8]): 100 ± 1% | TCN-201 activity nH (GluN1/GluN2A [3]; [8]): 1.2 | TCN-201 activity nH (GluN1/GluN2A [3]; [4]): 1.5 | TCN-201 activity Max. % inhibition (GluN1/GluN2A [3]; [9]): 73 ± 2% | TCN-201 activity nH (GluN1/GluN2A [3]; [9]): 2.2 | Schild slope (GluN1/GluN2A [3]; agonist D-cycloserine): 0.90 | pA2 (Schild plot) (GluN1/GluN2A [3]; agonist D-cycloserine): 7.39 | Schild slope (GluN1/GluN2A [3]; agonist D-serine): 0.79 | pA2 (Schild plot) (GluN1/GluN2A [3]; agonist D-serine): 7.39 | Schild slope (GluN1/GluN2A [3]; agonist glycine): 0.87 | allosteric constant α (GluN1/GluN2A [3]; global nonlinear regression of glycine concentration-response data): 0.0025 | Maximal increase in glycine EC50 (1/α) (GluN1/GluN2A [3]; implied by α = 0.0025): 400 fold
